From article PMC11868578 (Nature Communications, 2025)
Values after ≈ are worked out from the molar mass of the structure shown.

T1: N WT (NWT) (Tomato spotted wilt virus (TSWV), UniProt P26000 1-258)
T1 sequence: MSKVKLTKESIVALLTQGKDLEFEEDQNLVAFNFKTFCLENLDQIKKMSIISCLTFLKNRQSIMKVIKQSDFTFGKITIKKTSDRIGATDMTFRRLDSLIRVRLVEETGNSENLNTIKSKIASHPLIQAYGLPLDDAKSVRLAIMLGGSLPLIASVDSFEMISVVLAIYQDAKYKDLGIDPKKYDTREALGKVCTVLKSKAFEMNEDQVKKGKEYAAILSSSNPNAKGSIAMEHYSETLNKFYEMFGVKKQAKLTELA


Tests used:
[1] = test system: N-YFP IBs (N protein condensates); assay: N-YFP inclusion bodies; format: cell-based, Nicotiana benthamiana
[2] = test system: TSWV; assay: Anti-TSWV assay, half-leaf method on Nicotiana glutinosa; format: in vivo, tomato spotted wilt virus; settings: for Curative effect (%) / Inactive effect (%) (inactivation activity) / Protective effect (%): 500 µg/mL, half-leaf method, N. glutinosa, mean ± SD, n = 3; for EC50: Orthotospovirus tomatomaculae, in Nicotiana glutinosa
Method in brief: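 Half-leaf test on healthy N. glutinosa, leaves pre-dusted with carborundum and virus extract brushed on. Curative: leaves rinsed 30 min after inoculation, then agent put on the right half. Protective: agent put on 12 h before inoculation. Inactivation: agent mixed 1:1 with virus extract on ice for 30 min, then put on the right half; left half got buffer-diluted virus. Plants grown at 25 °C day/23 °C night. Lesions counted after about 2 days. EC50 from 31.25–500 µg/mL.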

[3] = test system: PVY; assay: Inactivation activity against PVY; format: in vivo; settings: read-out: Inhibition rate (inactivation activity) against PVY
[4] = test system: PMMoV; assay: Inactivation activity against PMMoV; format: in vivo; settings: read-out: Inhibition rate (inactivation activity) against PMMoV
[5] = molecular target: T1, N WT (NWT); assay: BLI

Row | Molecule | Effect on N-YFP particle number, leaves treated at 36 h ([1]; 36 hpi) | Effect on large N-YFP granules, leaves treated at 72 h ([1]; 72 hpi) | Curative effect (%) [2] [%] | Inactive effect (%) (inactivation activity) [2] | Protective effect (%) [2] [%] | Inactive effect (%) (inactivation activity) ([2]; listed as ribavirin) | EC50 [2] [µg/mL] | inhibition at 500 µg/mL [3] [%] | inhibition at 500 µg/mL [4] [%] | Inactive effect (%) (inactivation activity) ([2]; listed as ningnanmycin) | Kd [5] [nM]
1 | OCCCCCCO [1,6-hexanediol] | significant reduction in particle number | difficult to observe a significant decrease in the number of large particles | – | – | – | – | – | – | – | – | –
2 | NC(=O)c1ncn([C@@H]2O[C@H](CO)[C@@H](O)[C@H]2O)n1 [Ribavirin] | – | – | 39.2 ± 3.2 | 43.7 ± 7.5 | 40.4 ± 6.8 | 43.7 | 802 ± 12.6 (≈ 3280 µM) | 55.3 | 56.5 | – | –
3 | CNCC(=O)N[C@@H](CO)C(=O)N[C@H]1[C@H](O)[C@@H](O)[C@H](n2ccc(N)nc2=O)O[C@@H]1C(N)=O [Ningnanmycin] | – | – | 57.9 ± 1.5 | 69.3 ± 2.4 | 61.7 ± 5.2 | – | 149 ± 8.7 (≈ 337 µM) | 77.6 | 72 | 69.3 | –
4 | GAGAGCAAUUGUGUCAGAA (ssRNA) [biotinylated RNA (BLI)] | – | – | – | – | – | – | – | – | – | – | 7.3
